Active and inactive are the calls of the source.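 The calls were made as follows, unless noted: active = NADPH fluorescence slope more negative than the mean of all samples by about 3 SD, 99.7% confidence; inactive = the rest.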
Experiments:
[1] = inhibitors of TNFa-induced NFkB p65 translocation, primary screen, imaging, HUVEC, MLSMR starter and 10KST1 sets (AID 438;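 active = inhibition above 20% together with a positive visual image hit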;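 also: compound added about 3h40 before a 20 min TNFalpha stimulation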;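 as to inhibition: signal is the nuclear over cytoplasmic p65 intensity ratio per well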); details: HUVEC TNFa-induced p65 nuclear translocation; cell count: measured here: nuclei count (cytotoxicity indicator), at 2.08 µM; inhibition: at 2 µM, stronger effect = higher value, 0% TNFa-plus-vehicle, 100% no-TNFa wells
[2] = reduction of polyQ htt aggregates in cells – imaging, exon1htt(103Q)mCFP cells, high-content imaging, primary screen (AID 483;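 active = visual image review flags a hit and inhibition of aggregation exceeds 20%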;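 also: compound exposure lasted 3 days before fixation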;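 as to nuclei count: percent of the per-plate median nuclei count of sample wells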); details: exon1htt(103Q)mCFP cell line, aggregate imaging, at 2 µM; inhibition of aggregation: stronger effect = higher value; nuclei count: measured here: cell count, toxicity
[3] = endothelial E-selectin expression blockers – imaging, HUVEC, immunofluorescence, MLSMR starter and 10KST1 sets, primary screen (AID 487;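 active = visually confirmed hit in the image check and inhibition above 20%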;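 as to inhibition: signal is fraction of cell area covered by stained E-selectin grains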;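 as to nuclei count: 100% = median nuclei count of all wells on the same plate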); details: HUVEC TNFalpha-induced E-selectin immunofluorescence imaging, at 2 µM; inhibition: stronger effect = higher value; nuclei count: measured here: cell number, toxicity
[4] = target: Voltage-gated potassium channel subunit beta-2 (Rattus norvegicus) (UniProt P62483); experiment: inhibitors of rat Kvbeta2 reductase activity – biochemical, NADPH fluorescence, primary screen (AID 622;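 active = fluorescence slope higher than the sample average by over 3 SD, cut at about -0.22 in these data, passing the limit was not always enough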;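 also: slope of raw intensity against log time taken from 70 to 1610 s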); details: recombinant KvBeta, 4-cyanobenzaldehyde reduction, at 10 µM, stronger effect = higher value
Chain of Voltage-gated potassium channel subunit beta-2 (Rattus norvegicus) (P62483 whole entry, looked up): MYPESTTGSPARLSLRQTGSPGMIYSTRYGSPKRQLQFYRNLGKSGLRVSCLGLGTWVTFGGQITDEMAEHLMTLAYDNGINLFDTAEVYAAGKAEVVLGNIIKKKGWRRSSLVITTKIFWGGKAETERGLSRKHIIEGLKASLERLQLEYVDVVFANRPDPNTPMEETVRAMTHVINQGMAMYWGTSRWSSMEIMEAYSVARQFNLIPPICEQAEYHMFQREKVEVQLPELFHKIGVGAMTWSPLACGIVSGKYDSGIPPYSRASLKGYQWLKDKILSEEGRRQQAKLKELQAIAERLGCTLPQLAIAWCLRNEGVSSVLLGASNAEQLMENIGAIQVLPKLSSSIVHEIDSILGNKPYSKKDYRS

[5] = target: Voltage-gated potassium channel subunit beta-2 (Rattus norvegicus) (UniProt P62483); experiment: enhancers of rat Kvbeta2 NADPH turnover – biochemical, NADPH fluorescence, primary screen (AID 623); details: Recombinant KvBeta, NADPH fluorescence decrease slope, 10 min; at 10 µM; stronger effect = lower value;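 also: fluorescence intensity change per second fitted from 20 to 320 s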
[6] = target: Muscarinic acetylcholine receptor M4 (Homo sapiens) (UniProt P08173); experiment: M4-linked GIRK flux change, two-sided – cell-based, HEK293 M4/GIRK, thallium flux, BTC-AM, M4 allosteric agonist project, primary screen (AID 625;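 active = fluorescence slope after compound addition differing from the mean of all tested samples at 99.7% confidence, mostly higher but some lower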;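 also: thallium influx through GIRK channels coupled to M4 in HEK293 cells with BTC-AM dye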); details: at 10 µM, actives lie on both sides
Chain of Muscarinic acetylcholine receptor M4 (Homo sapiens) (P08173 whole entry, looked up): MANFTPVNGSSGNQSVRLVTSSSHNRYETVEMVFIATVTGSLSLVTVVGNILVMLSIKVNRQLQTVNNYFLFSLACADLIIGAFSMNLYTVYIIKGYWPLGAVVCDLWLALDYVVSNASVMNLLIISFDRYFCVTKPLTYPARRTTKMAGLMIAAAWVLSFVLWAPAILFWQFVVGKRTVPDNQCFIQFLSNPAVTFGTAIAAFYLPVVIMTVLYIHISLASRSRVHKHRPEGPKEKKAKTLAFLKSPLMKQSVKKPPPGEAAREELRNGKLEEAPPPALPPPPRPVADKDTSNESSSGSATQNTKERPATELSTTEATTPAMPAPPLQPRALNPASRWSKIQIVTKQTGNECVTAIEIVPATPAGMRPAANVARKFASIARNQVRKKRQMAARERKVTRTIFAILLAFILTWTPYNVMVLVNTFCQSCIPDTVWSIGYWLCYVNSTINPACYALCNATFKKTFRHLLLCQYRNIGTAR
Procedure, shortened: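 Material: HEK293 cells with M4 receptor and GIRK channels; Times: cells overnight at 37 °C, BTC-AM loading 1 h, reads 2 min total; Technique: kinetic BTC-AM fluorescence sampled at 1 Hz, 10 s pre-addition baseline; Read-out basis: slope over 15–24 s of trace normalized to starting intensity; Controls: carbachol positive, DMSO negative.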

[7] = blockers of RIG-like receptor reporter activation – cell-based, Sendai virus stimulus, luciferase, 10K MLSCN set, TLR/RLR signaling modifier project, primary screen (AID 602276;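 active = inhibition at or above 50% at 10 µM; inactive = inhibition below 50%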;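 also: firefly luciferase from ISG56 promoter only with Renilla not read in this screen; 0% = Sendai virus plus DMSO and 100% = medium plus DMSO without virus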); details: HEK293 RL24 IRF3 luciferase reporter, at 10 µM, stronger effect = higher value
[8] = TLR3 IRF3 reporter activation blockers – cell-based, poly I:C stimulus, luciferase, 10K MLSCN set, primary screen (AID 602277;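 active = inhibition of the reporter signal at or above 50%; inactive = inhibition below 50%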); details: HEK293-TLR3 RL24 IRF3 luciferase reporter, at 10 µM, stronger effect = higher value

SMILES | cell count [1] | inhibition [1] | inhibition of aggregation [2] | nuclei count [2] [%] | inhibition [3] | nuclei count [3] [%] | fluorescence slope [4] | NADPH fluorescence slope [5] | fluorescence slope [6] | inhibition [7] | inhibition [8]
Cc1nnc(SCC(=O)Nc2ccc3c4c(cccc24)CC3)n1C | 336 | 1.8% (inactive) | -11.5% (inactive) | 97.3 | -41.4% (inactive) | 108 | -0.24 (inactive) | -4.5e-05 (inactive) | 0.00568 (inactive) | 15.8% (inactive) | 5.58% (inactive)
COc1ccc(CC(=O)Nc2c3c(nn2-c2cccc(Cl)c2)CS(=O)(=O)C3)cc1 | 785 | -11.6% (inactive) | -2.4% (inactive) | 98.5 | -28.2% (inactive) | 107 | -0.529 (inactive) | 1.2e-05 (inactive) | 0.00322 (inactive) | 19.7% (inactive) | 20.9% (inactive)
CCOC(=O)C1=C(C)N(C)C(C)=C(C(=O)OCC)C1c1cccnc1 | 366 | -5.2% (inactive) | -14.4% (inactive) | 93.8 | -55.9% (inactive) | 115 | -0.5 (inactive) | -2.2e-05 (inactive) | 0.00631 (inactive) | -2.74% (inactive) | 6.76% (inactive)
O=C(Cc1ccccc1)Nc1nnc(-c2cccs2)s1 | 373 | -5.4% (inactive) | -3.5% (inactive) | 115 | -11.8% (inactive) | 130 | -0.521 (inactive) | -1.2e-05 (inactive) | 0.00894 (inactive) | 7.41% (inactive) | -69.9% (inactive)
OCc1nc(CO)n(Cc2ccccc2)n1 | 447 | -17.6% (inactive) | -12.2% (inactive) | 112 | 42.4% (inactive) | 86.8 | -0.501 (inactive) | -4.7e-05 (inactive) | 0.00536 (inactive) | 7.11% (inactive) | 19.9% (inactive)
COC(=O)c1c(N)n(-c2cc(OC)cc(OC)c2)c2nc3ccccc3nc12 | 700 | 9.4% (inactive) | 2.3% (inactive) | 84.9 | 28.6% (inactive) | 80 | -0.0659 (inactive) | -2.3e-05 (inactive) | 0.00491 (inactive) | 2.96% (inactive) | -6.82% (inactive)
CCN1CCN(C(=O)c2cn(CCOC)c(=O)c3c2c2ccccc2n3C)CC1 | 460 | 2.7% (inactive) | 2.4% (inactive) | 108 | -40.3% (inactive) | 109 | -0.582 (inactive) | -6.9e-06 (inactive) | 0.00622 (inactive) | 6.11% (inactive) | 14.5% (inactive)
CC(=O)N1C(=O)N(C)C2C1N(C(C)=O)C(=O)N2C (stereo not drawn) | 395 | 5.4% (inactive) | 7.3% (inactive) | 96.4 | -4.1% (inactive) | 98.6 | -0.574 (inactive) | -5e-05 (inactive) | 0.00666 (inactive) | 11.1% (inactive) | 16.5% (inactive)
Cc1cc2oc(=O)cc(CN3CCCCC3)c2cc1C(C)C | 366 | -3.9% (inactive) | -20.2% (inactive) | 91.1 | 67.8% (active) | 56.9 | -0.56 (inactive) | -2.5e-05 (inactive) | 0.0051 (inactive) | 10.7% (inactive) | 40.9% (inactive)
Cn1c(COc2ccccc2)nnc1SCC(=O)Nc1ccc(N2CCOCC2)c(Cl)c1 | 497 | -6.9% (inactive) | -10.9% (inactive) | 102 | -6.4% (inactive) | 102 | -0.477 (inactive) | -6.6e-05 (inactive) | 0.00548 (inactive) | 13.5% (inactive) | 17.5% (inactive)
Cc1cc(C)n(-c2nc3ccccc3c(=O)n2OCCOc2ccccc2)n1 | 533 | -9% (inactive) | -7.8% (inactive) | 107 | -17.9% (inactive) | 94.2 | -0.453 (inactive) | 8.7e-05 (inactive) | 0.00727 (inactive) | -12.3% (inactive) | -13.3% (inactive)
COc1ccc(CCN2C(=O)C3C4C=CC(C4)C3C2=O)cc1OC (stereo not drawn) | 493 | -3.8% (inactive) | 2.1% (inactive) | 105 | -4.2% (inactive) | 99.7 | -0.451 (inactive) | -4e-05 (inactive) | 0.00653 (inactive) | 10.2% (inactive) | 12.7% (inactive)
COc1ccc(C)cc1S(=O)(=O)N1CCN(Cc2ccccc2)CC1 | 708 | -7.1% (inactive) | -4.2% (inactive) | 98.5 | -41.3% (inactive) | 102 | -0.558 (inactive) | -1.1e-05 (inactive) | 0.00529 (inactive) | 21.4% (inactive) | 19.5% (inactive)
COc1ccccc1NC(=O)N(Cc1ccccc1)c1ccccn1 | 756 | 3.2% (inactive) | -5.9% (inactive) | 93.7 | 19.9% (inactive) | 114 | -0.581 (inactive) | -7e-05 (inactive) | 0.00744 (inactive) | -7.55% (inactive) | -38.8% (inactive)
CCOc1ccc(C(=O)Nc2cc(C)on2)cc1OCC | 372 | -2.3% (inactive) | -2.8% (inactive) | 110 | -61.3% (inactive) | 108 | -0.437 (inactive) | -5.8e-05 (inactive) | 0.00551 (inactive) | 11.5% (inactive) | 7.31% (inactive)
COC(=O)CCc1c(C)c(C#N)c2nc3ccccc3n2c1N1CCCC1 | 490 | -2.7% (inactive) | 9.1% (inactive) | 103 | -103% (inactive) | 159 | -0.0763 (active) | -4e-06 (inactive) | 0.00578 (inactive) | 15% (inactive) | -5.51% (inactive)
COc1cc(C2c3c(oc4c(C)cc(C)cc4c3=O)C(=O)N2Cc2cccnc2)cc(OC)c1OC (stereo not drawn) | 632 | 0.3% (inactive) | 7.3% (inactive) | 106 | -4.3% (inactive) | 97.5 | -0.552 (inactive) | 1.8e-05 (inactive) | 0.0049 (inactive) | -24.2% (inactive) | 3.14% (inactive)
Cc1ccc(-n2c3c(cc(C(=O)O)c2=O)C(=O)CC(C)(C)C3)cc1 | 418 | 2.8% (inactive) | 6.9% (inactive) | 109 | 3.1% (inactive) | 110 | -0.377 (inactive) | 4.6e-05 (inactive) | 0.00507 (inactive) | 17% (inactive) | 24.4% (inactive)
CC1CCCC(NC(=O)CSc2ncccc2C(=O)O)C1C (stereo not drawn) | 660 | -10% (inactive) | 7.4% (inactive) | 117 | -55.4% (inactive) | 112 | -0.566 (inactive) | -8.3e-06 (inactive) | 0.00597 (inactive) | 13.9% (inactive) | 24.3% (inactive)
CCOC(=O)c1ccc(NC2OC(=O)c3ccccc32)cc1 (stereo not drawn) | 605 | -54.1% (inactive) | 6.4% (inactive) | 106 | -85.2% (inactive) | 118 | -0.216 (inactive) | -2.5e-05 (inactive) | 0.00703 (inactive) | 11.8% (inactive) | -21.4% (inactive)
Cc1[nH]c2ccccc2c(=O)c1CN(C)Cc1ccccc1 | 270 | 2.9% (inactive) | 13.3% (inactive) | 97.7 | -124% (inactive) | 117 | -0.58 (inactive) | 2e-05 (inactive) | 0.00538 (inactive) | -21% (inactive) | -31.5% (inactive)
CCOC(=O)N1CCN(S(=O)(=O)c2cc(C)c(C)cc2C)CC1 | 373 | 2.8% (inactive) | -7.2% (inactive) | 99.3 | -69.5% (inactive) | 137 | -0.459 (inactive) | -1.8e-05 (inactive) | 0.00447 (inactive) | 13.4% (inactive) | 20.2% (inactive)
O=C(Cn1ccc2ccccc2c1=O)NCCC(=O)N1CCN(C(=O)c2ccco2)CC1 | 397 | -14.1% (inactive) | 11.3% (inactive) | 98.1 | 9.4% (inactive) | 97.8 | -0.503 (inactive) | 0.000132 (inactive) | 0.00733 (inactive) | -0.7% (inactive) | 6.13% (inactive)
O=C(CCn1c(=O)c2sccc2n(CC(=O)NCc2ccco2)c1=O)NCc1ccccc1 | 331 | -2.4% (inactive) | 0% (inactive) | 100 | -60% (inactive) | 111 | -0.566 (inactive) | -8.5e-05 (inactive) | 0.00667 (inactive) | -3.97% (inactive) | -0.766% (inactive)
Cc1ccc(N2CC(C(=O)Nc3nnc(C)s3)CC2=O)cc1 (stereo not drawn) | 622 | 0% (inactive) | -10.8% (inactive) | 95.6 | 21.8% (inactive) | 103 | -0.542 (inactive) | -3e-05 (inactive) | 0.00498 (inactive) | 18.6% (inactive) | 14.5% (inactive)
COC(=O)c1c(C)oc2ccc(NS(=O)(=O)c3cccs3)cc12 | 435 | 3.4% (inactive) | 1.4% (inactive) | 99.1 | -85.7% (inactive) | 114 | -0.534 (inactive) | -8.8e-05 (inactive) | 0.0032 (inactive) | 20.8% (inactive) | 10.9% (inactive)
COc1cccc(NS(=O)(=O)c2cc(C)sc2C)c1 | 311 | -5.7% (inactive) | 3.3% (inactive) | 93 | -57% (inactive) | 113 | -0.467 (inactive) | -1.8e-05 (inactive) | 0.00503 (inactive) | 3.14% (inactive) | 24.9% (inactive)
O=C(O)c1cccc(CN2C(=O)SC(Nc3ccccc3)C2=O)c1 (stereo not drawn) | 510 | 3.6% (inactive) | 5.6% (inactive) | 108 | 39.4% (inactive) | 108 | -0.405 (inactive) | 6.9e-06 (inactive) | 0.00521 (inactive) | 8.76% (inactive) | 18.9% (inactive)

Reference: PubChem BioAssay
